Assay results taken from ChEMBL document CHEMBL4613248, “Twelfth-Position Deuteration of Nevirapine Reduces 12-Hydroxy-Nevirapine Formation and Nevirapine-Induced Hepatocyte Death” (J Med Chem, 2020).

Experiments:
Hepatocyte [1] = assay: Induction of change in DERA protein expression in human primary hepatocytes at 10 uM incubated for 48 hrs by relative-quantitation label-free proteomics analysis relative to NVP; type: cell-based
Summary of the method: (§1)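 Cryoplateable pooled human hepatocytes (10 mixed-sex donors per pool; three pools), adhered overnight, then given fresh medium containing compound (10 μM), NVP (10 μM) or vehicle (0.1% DMSO) for 48 h. Lysate reduced (DTT) and alkylated (iodoacetamide), acetone-precipitated and digested with trypsin. Label-free Top10 nanoLC-MS with precursor ion area quantitation; unpaired t test P values, Cohen's d effect size.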

Cytochrome P450 2B6 [2] = molecular target: T1, Cytochrome P450 2B6 (Homo sapiens, UniProt P20813); assay: Drug metabolism assessed as human CYP2B6-mediated formation of 3-OHNVP at 10 uM pre-incubated for 30 mins followed by addition of NADPH regenerating reagents by uHPLC-MS analysis; type: ADME; details: recombinant enzyme
T1 sequence (P20813 whole entry): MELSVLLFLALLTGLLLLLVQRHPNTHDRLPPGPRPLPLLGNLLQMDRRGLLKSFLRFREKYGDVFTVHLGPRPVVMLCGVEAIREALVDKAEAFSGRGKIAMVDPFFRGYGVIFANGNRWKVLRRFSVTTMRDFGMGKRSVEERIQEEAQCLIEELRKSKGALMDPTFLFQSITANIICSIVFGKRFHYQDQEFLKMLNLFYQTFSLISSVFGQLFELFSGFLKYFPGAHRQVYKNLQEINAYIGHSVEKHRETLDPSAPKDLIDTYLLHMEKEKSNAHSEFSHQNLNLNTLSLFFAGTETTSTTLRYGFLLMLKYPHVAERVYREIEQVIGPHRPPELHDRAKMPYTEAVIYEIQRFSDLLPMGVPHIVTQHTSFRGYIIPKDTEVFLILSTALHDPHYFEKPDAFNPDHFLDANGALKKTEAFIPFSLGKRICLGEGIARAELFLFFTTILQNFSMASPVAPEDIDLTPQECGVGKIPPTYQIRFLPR
Summary of the method: (§2)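 Insect-cell microsomes with single cDNA-expressed human P450 (100 nM) in 0.1 M potassium phosphate; 10 μM substrate prewarmed 5 min at 37 °C with NADPH-regenerating system, reaction started by adding microsomes; 30 min at 37 °C, 0.1% DMSO. Stopped, dried, reconstituted in methanol; triple-quadrupole SRM (12-OH 283.1→223.0, 2-OH 283.1→160.9, 3-OH 283.1→241.9), peak height; three replicates, mean ± SD.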

Hepatocyte [3] = assay: Induction of change in MSRA protein expression in human primary hepatocytes at 10 uM incubated for 48 hrs by relative-quantitation label-free proteomics analysis relative to NVP; type: cell-based; summary of the method: as §1
[4] = Drug metabolism in C57BL/6J mouse primary hepatocytes assessed as Cytochrome P450-mediated formation of 12-OHD2NVP at 10 uM incubated for 24 hrs by uHPLC-MS analysis; type: ADME, cell-based
Summary of the method: (§3)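 Fresh hepatocytes from male C57BL/6J mice (8–13 weeks), adhered overnight, then 10 μM substrate or vehicle (0.1% DMSO) for 24 h. Medium extracted with acetonitrile (50% final), dried, reconstituted in methanol; uHPLC-Orbitrap targeted SIM plus PRM (monooxygenated metabolites) or high-resolution ions (O-glucuronides, 459.1510/462.1700 ±5 ppm); four experimental replicates.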

Hepatocyte [5] = assay: Induction of change in KlAA2013 protein expression in human primary hepatocytes at 10 uM incubated for 48 hrs by relative-quantitation label-free proteomics analysis relative to NVP; type: cell-based; summary of the method: as §1
Cytochrome P450 2C9 = Cytochrome P450 2C9 (Homo sapiens, UniProt P11712); assay: Drug metabolism assessed as human CYP2C9-mediated formation of 12-OHNVP at 10 uM pre-incubated for 30 mins followed by addition of NADPH regenerating reagents by uHPLC-MS analysis; type: ADME; details: recombinant enzyme; summary of the method: as §2
Hepatocyte [6] = assay: Induction of change in CYC1 protein expression in human primary hepatocytes at 10 uM incubated for 48 hrs by relative-quantitation label-free proteomics analysis relative to NVP; type: cell-based; summary of the method: as §1
Cytochrome P450 2C19 = Cytochrome P450 2C19 (Homo sapiens, UniProt P33261); assay: Drug metabolism assessed as human CYP2C19-mediated formation of 12-OHNVP at 10 uM pre-incubated for 30 mins followed by addition of NADPH regenerating reagents by uHPLC-MS analysis; type: ADME; details: recombinant enzyme; summary of the method: as §2
Hepatocyte [7] = assay: Induction of change in PLEKHA6 protein expression in human primary hepatocytes at 10 uM incubated for 48 hrs by relative-quantitation label-free proteomics analysis relative to NVP; type: cell-based; summary of the method: as §1
Hepatocyte [8] = assay: Induction of change in Rps27l protein expression in C57BL/6J mouse primary hepatocytes at 400 uM incubated for 8 hrs by relative-quantitation label-free proteomics analysis relative to NVP; type: cell-based
Summary of the method: as §1, with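 “Fresh primary” for “Cryoplateable pooled human”, “from male C57BL/6J mice aged 8–13 weeks,” for “(10 mixed-sex donors per pool; three pools),”, “(400” for “(10”, “(0.2%” for “(0.1%”, “8” for “48”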

[9] = Drug metabolism in C57BL/6J mouse primary hepatocytes assessed as 12-O-GlucD2NVP metabolite formation at 10 uM incubated for 24 hrs by uHPLC-MS analysis; type: ADME, cell-based, Hepatocyte; summary of the method: as §3
Hepatocyte [10] = assay: Induction of change in PTP4A1 protein expression in human primary hepatocytes at 10 uM incubated for 48 hrs by relative-quantitation label-free proteomics analysis relative to NVP; type: cell-based; summary of the method: as §1
[11] = Drug metabolism in C57BL/6J mouse primary hepatocytes assessed as Cytochrome P450-mediated formation of 2-OHD3NVP at 10 uM incubated for 24 hrs by uHPLC-MS analysis; type: ADME, cell-based; summary of the method: as §3
Cytochrome P450 3A5 = Cytochrome P450 3A5 (Homo sapiens, UniProt P20815); assay: Drug metabolism assessed as human CYP3A5-mediated formation of 12-OHNVP at 10 uM pre-incubated for 30 mins followed by addition of NADPH regenerating reagents by uHPLC-MS analysis; type: ADME; details: recombinant enzyme; summary of the method: as §2
Cytochrome P450 2B6 [12] = molecular target: T1, Cytochrome P450 2B6; assay: Drug metabolism assessed as human CYP2B6-mediated formation of 12-OHNVP at 10 uM pre-incubated for 30 mins followed by addition of NADPH regenerating reagents by uHPLC-MS analysis; type: ADME; details: recombinant enzyme; summary of the method: as §2
Hepatocyte [13] = assay: Induction of change in Actb protein expression in C57BL/6J mouse primary hepatocytes at 400 uM incubated for 8 hrs by relative-quantitation label-free proteomics analysis relative to NVP; type: cell-based
Summary of the method: as §1, with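 “Fresh primary” for “Cryoplateable pooled human”, “from male C57BL/6J mice aged 8–13 weeks,” for “(10 mixed-sex donors per pool; three pools),”, “(400” for “(10”, “(0.2%” for “(0.1%”, “8” for “48”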

Hepatocyte [14] = assay: Induction of change in Endog protein expression in C57BL/6J mouse primary hepatocytes at 400 uM incubated for 8 hrs by relative-quantitation label-free proteomics analysis relative to NVP; type: cell-based
Summary of the method: as §1, with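 “Fresh primary” for “Cryoplateable pooled human”, “from male C57BL/6J mice aged 8–13 weeks,” for “(10 mixed-sex donors per pool; three pools),”, “(400” for “(10”, “(0.2%” for “(0.1%”, “8” for “48”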

Hepatocyte [15] = assay: Induction of change in Manf protein expression in C57BL/6J mouse primary hepatocytes at 400 uM incubated for 8 hrs by relative-quantitation label-free proteomics analysis relative to NVP; type: cell-based
Summary of the method: as §1, with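 “Fresh primary” for “Cryoplateable pooled human”, “from male C57BL/6J mice aged 8–13 weeks,” for “(10 mixed-sex donors per pool; three pools),”, “(400” for “(10”, “(0.2%” for “(0.1%”, “8” for “48”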

Hepatocyte [16] = assay: Induction of change in MRPL23 protein expression in human primary hepatocytes at 10 uM incubated for 48 hrs by relative-quantitation label-free proteomics analysis relative to NVP; type: cell-based; summary of the method: as §1
Hepatocyte [17] = assay: Induction of change in Rps27a protein expression in C57BL/6J mouse primary hepatocytes at 400 uM incubated for 8 hrs by relative-quantitation label-free proteomics analysis relative to NVP; type: cell-based
Summary of the method: as §1, with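 “Fresh primary” for “Cryoplateable pooled human”, “from male C57BL/6J mice aged 8–13 weeks,” for “(10 mixed-sex donors per pool; three pools),”, “(400” for “(10”, “(0.2%” for “(0.1%”, “8” for “48”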

Chain of Cytochrome P450 2C19 (P33261 whole entry): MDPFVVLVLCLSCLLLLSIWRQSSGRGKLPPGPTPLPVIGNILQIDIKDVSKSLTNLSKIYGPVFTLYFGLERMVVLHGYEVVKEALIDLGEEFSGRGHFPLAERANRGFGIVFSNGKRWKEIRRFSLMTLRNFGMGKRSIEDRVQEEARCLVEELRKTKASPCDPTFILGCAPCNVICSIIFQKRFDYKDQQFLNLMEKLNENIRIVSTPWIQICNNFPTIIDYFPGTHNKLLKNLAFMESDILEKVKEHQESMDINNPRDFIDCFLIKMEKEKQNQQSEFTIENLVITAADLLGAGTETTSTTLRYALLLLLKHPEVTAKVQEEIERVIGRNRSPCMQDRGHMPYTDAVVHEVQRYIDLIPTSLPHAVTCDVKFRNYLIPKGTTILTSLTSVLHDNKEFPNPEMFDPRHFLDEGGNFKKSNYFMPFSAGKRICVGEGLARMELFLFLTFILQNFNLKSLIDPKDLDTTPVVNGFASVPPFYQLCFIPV
Chain of Cytochrome P450 2C9 (P11712 whole entry): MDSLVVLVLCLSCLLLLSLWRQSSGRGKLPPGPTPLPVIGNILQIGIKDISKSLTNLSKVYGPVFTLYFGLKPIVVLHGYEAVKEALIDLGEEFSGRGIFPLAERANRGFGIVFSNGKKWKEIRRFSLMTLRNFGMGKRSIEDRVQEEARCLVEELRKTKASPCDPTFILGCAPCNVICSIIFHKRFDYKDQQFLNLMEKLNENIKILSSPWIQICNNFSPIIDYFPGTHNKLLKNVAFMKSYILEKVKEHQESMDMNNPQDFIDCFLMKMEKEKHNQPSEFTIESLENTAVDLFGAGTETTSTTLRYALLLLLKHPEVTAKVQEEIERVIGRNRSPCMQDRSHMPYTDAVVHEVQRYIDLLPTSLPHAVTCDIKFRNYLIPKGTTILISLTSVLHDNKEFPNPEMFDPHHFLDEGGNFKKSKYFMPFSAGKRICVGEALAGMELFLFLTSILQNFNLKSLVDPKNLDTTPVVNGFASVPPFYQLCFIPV
Chain of Cytochrome P450 3A5 (P20815 whole entry): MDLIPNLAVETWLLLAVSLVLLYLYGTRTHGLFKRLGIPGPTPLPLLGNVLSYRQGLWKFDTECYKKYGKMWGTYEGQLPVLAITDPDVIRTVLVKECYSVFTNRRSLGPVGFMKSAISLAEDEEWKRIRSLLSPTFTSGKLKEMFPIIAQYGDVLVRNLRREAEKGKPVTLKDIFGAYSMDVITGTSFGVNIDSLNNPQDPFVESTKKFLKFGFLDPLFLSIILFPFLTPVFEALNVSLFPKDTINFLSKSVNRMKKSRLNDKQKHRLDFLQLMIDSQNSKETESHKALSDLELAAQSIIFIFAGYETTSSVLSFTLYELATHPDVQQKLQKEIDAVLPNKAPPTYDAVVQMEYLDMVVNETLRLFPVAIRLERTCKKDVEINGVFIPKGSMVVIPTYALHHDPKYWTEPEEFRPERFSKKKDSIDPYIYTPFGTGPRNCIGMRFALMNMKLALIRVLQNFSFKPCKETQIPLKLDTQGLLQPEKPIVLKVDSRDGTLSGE

[2H]C([2H])([2H])c1ccnc2c1NC(=O)c1cccnc1N2C1CC1
fold change (FC) (Hepatocyte [1]): -1.63
Drug metabolism (Cytochrome P450 2B6 [2]): Metabolite_Detected
fold change (FC) (Hepatocyte [3]): -2.05
Drug metabolism [4]: Metabolite_Detected
fold change (FC) (Hepatocyte [5]): 1.36
Drug metabolism (Cytochrome P450 2C9): Metabolite_Detected
fold change (FC) (Hepatocyte [6]): -1.4
Drug metabolism (Cytochrome P450 2C19): Metabolite_Detected
fold change (FC) (Hepatocyte [7]): 1.59
fold change (FC) (Hepatocyte [8]): -5.67
Drug metabolism [9]: Metabolite_Notdetected
fold change (FC) (Hepatocyte [10]): -2.42
Drug metabolism [11]: Metabolite_Detected
Drug metabolism (Cytochrome P450 3A5): Metabolite_Notdetected
Drug metabolism (Cytochrome P450 2B6 [12]): Metabolite_Detected
fold change (FC) (Hepatocyte [13]): 1.05
fold change (FC) (Hepatocyte [14]): 2.07
fold change (FC) (Hepatocyte [15]): 1.3
fold change (FC) (Hepatocyte [16]): 8.32
fold change (FC) (Hepatocyte [17]): 3.03
